Assay results published in ChEMBL document CHEMBL4118097, “Selective Inhibitors of Dual Leucine Zipper Kinase (DLK, MAP3K12) with Activity in a Model of Alzheimer's Disease” (J Med Chem, 2017).
Active and inactive are the calls of the source. The calls are words filed in the database; no cut-off is given here.

What was measured:
[1] = system: Mus musculus; experiment: Down regulation of phosphorylated JNK level in cortical lysate of PS2APP mouse model at 15 to 50 mg/kg, po administered as single dose after 6 hrs by Western blot analysis; type: functional, organism-based
[2] = system: Mus musculus; experiment: In-vivo inhibition of DLK in PS2APP mouse model assessed as reduction in phosphorylated c-jun level in cortical lysate at 15 mg/kg, po administered as single dose after 6 hrs by Western blot analysis; type: functional, organism-based
[3] = biological target: T1, Mitogen-activated protein kinase kinase kinase 12 (Homo sapiens, UniProt Q12852); experiment: Inhibition of doxycycline inducible human DLK transfected in HEK293 cells assessed as JNK phosphorylation after […] in presence of 10% bovine serum by Hoechst-33342 staining-based assay; type: cell-based
T1 sequence (Q12852 whole entry): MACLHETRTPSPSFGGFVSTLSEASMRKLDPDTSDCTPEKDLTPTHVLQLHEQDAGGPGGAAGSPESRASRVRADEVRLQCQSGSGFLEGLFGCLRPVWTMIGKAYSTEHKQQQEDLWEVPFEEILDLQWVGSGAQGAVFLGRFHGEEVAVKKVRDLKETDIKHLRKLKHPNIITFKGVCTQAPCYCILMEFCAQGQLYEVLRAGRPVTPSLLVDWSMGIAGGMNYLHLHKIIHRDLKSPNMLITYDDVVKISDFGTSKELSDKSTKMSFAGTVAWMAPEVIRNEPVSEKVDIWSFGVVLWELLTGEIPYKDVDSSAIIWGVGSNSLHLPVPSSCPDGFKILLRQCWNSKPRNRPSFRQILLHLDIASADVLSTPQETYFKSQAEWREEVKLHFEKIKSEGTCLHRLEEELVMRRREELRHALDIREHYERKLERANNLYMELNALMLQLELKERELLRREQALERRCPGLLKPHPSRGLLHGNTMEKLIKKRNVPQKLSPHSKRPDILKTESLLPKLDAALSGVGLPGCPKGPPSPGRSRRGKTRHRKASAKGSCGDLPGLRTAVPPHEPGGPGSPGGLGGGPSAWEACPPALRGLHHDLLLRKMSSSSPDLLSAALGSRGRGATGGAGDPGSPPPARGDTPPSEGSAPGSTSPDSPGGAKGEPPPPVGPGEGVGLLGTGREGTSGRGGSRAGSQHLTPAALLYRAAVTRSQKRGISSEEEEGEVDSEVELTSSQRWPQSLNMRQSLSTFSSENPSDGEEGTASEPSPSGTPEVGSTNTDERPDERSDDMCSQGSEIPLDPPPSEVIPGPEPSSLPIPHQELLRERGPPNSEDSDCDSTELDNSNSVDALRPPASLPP

[4] = system: Mus musculus; experiment: Down regulation of phosphorylated MKK4 level in cortical lysate of PS2APP mouse model at 15 to 50 mg/kg, po administered as single dose after 6 hrs by Western blot analysis; type: functional, organism-based
[5] = biological target: Calcium/calmodulin-dependent protein kinase type 1 (Homo sapiens) (UniProt Q14012); experiment: Inhibition of recombinant full length His-tagged human CaMK1 expressed in baculovirus expression system at 1 uM by FRET assay relative to control
Calcium/calmodulin-dependent protein kinase type 1 (Homo sapiens), sequence (Q14012 whole entry, looked up): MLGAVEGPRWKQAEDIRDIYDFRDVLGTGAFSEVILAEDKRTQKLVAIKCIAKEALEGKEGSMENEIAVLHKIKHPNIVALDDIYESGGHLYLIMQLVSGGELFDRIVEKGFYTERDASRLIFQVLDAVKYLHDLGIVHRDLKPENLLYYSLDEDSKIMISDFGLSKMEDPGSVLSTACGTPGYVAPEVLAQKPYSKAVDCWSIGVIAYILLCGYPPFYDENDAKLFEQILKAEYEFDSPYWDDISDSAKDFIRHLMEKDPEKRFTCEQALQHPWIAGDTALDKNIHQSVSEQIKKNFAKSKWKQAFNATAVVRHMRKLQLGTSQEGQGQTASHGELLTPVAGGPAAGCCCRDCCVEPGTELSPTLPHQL

[6] = biological target: Serine/threonine-protein kinase 26 (Homo sapiens) (UniProt Q9P289); experiment: Inhibition of recombinant GST-tagged human MST4 expressed in baculovirus at 1 uM by FRET assay relative to control
Serine/threonine-protein kinase 26 (Homo sapiens), sequence (Q9P289 2-416 limits assumed): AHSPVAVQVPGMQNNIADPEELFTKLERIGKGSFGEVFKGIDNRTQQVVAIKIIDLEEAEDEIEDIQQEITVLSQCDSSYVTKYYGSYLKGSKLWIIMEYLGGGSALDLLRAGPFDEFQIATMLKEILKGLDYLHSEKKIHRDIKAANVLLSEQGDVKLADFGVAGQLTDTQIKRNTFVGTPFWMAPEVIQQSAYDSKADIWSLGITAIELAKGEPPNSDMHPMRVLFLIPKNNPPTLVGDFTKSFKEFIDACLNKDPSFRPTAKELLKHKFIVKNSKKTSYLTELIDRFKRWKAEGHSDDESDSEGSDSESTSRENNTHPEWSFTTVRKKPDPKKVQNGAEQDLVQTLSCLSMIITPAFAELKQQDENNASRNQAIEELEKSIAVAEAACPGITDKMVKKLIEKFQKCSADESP

[7] = system: Mus musculus; experiment: In-vivo inhibition of DLK in PS2APP mouse model assessed as reduction in phosphorylated c-jun level in cortical lysate at 50 mg/kg, po administered as single dose after 6 hrs by Western blot analysis; type: functional, organism-based
[8] = biological target: Serine/threonine-protein kinase PAK 4 (Homo sapiens, UniProt O96013); experiment: Inhibition of recombinant GST-tagged human PAK4 catalytic domain expressed in baculovirus expression system by FRET assay
Serine/threonine-protein kinase PAK 4, sequence (O96013 whole entry, the tested form may be a part): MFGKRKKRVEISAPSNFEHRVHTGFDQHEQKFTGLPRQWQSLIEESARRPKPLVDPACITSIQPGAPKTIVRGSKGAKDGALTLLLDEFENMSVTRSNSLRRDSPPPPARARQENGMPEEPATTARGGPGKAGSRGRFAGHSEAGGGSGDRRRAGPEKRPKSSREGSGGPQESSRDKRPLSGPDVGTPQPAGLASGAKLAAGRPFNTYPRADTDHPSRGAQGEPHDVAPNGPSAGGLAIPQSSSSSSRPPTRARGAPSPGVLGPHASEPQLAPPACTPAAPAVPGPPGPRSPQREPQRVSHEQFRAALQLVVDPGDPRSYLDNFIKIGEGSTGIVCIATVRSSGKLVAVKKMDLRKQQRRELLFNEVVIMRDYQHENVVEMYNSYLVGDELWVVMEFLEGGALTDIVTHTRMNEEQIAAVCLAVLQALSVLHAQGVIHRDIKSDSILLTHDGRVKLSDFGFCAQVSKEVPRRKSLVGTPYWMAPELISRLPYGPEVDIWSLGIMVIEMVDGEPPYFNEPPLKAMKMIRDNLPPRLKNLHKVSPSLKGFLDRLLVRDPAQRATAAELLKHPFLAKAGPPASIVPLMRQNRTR

[9] = biological target: Serine/threonine-protein kinase 16 (Homo sapiens, UniProt O75716); experiment: Inhibition of recombinant full length His-tagged human STK16 expressed in baculovirus expression system by FRET assay
Serine/threonine-protein kinase 16, sequence (O75716 whole entry, the tested form may be a part): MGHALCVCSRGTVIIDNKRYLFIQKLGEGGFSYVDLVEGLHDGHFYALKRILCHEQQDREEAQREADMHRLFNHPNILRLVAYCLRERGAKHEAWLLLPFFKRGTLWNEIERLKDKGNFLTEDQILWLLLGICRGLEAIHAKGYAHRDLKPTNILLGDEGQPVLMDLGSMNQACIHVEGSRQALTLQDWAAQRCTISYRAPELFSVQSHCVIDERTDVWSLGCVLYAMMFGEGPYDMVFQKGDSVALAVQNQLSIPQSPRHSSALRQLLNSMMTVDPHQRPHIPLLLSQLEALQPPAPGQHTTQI

[10] = biological target: Serine/threonine-protein kinase Nek9 (Homo sapiens) (UniProt Q8TD19); experiment: Inhibition of recombinant full length GST-tagged human NEK9 catalytic domain expressed in baculovirus expression system at 1 uM by FRET assay relative to control
[11] = system: Mus musculus; experiment: In-vivo inhibition of DLK in PS2APP mouse model assessed as reduction in phosphorylated c-jun level in cortical lysate at 15 mg/kg, po administered as single dose after 6 hrs by Western blot analysis relative to control; type: functional
Method in brief: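 Homozygous PS2APP mice aged 9–10 months got one oral dose of 15 mg/kg as an MCT suspension, or vehicle; n = 7–8 per group. At 6 h: terminal plasma by cardiac puncture under deep anaesthesia, then PBS perfusion. Left cortex frozen at −80 °C and homogenised in 10 volumes RIPA. p-c-Jun read by Western blot with a GAPDH control, compared with vehicle (Dunnett's test).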

[12] = biological target: Macrophage colony-stimulating factor 1 receptor (Homo sapiens, UniProt P07333); experiment: Inhibition of recombinant His-tagged human CSF1R cytoplasmic domain (538 to 910 residues) expressed in baculovirus expression system by FRET assay
Macrophage colony-stimulating factor 1 receptor, sequence (P07333 whole entry, the tested form may be a part): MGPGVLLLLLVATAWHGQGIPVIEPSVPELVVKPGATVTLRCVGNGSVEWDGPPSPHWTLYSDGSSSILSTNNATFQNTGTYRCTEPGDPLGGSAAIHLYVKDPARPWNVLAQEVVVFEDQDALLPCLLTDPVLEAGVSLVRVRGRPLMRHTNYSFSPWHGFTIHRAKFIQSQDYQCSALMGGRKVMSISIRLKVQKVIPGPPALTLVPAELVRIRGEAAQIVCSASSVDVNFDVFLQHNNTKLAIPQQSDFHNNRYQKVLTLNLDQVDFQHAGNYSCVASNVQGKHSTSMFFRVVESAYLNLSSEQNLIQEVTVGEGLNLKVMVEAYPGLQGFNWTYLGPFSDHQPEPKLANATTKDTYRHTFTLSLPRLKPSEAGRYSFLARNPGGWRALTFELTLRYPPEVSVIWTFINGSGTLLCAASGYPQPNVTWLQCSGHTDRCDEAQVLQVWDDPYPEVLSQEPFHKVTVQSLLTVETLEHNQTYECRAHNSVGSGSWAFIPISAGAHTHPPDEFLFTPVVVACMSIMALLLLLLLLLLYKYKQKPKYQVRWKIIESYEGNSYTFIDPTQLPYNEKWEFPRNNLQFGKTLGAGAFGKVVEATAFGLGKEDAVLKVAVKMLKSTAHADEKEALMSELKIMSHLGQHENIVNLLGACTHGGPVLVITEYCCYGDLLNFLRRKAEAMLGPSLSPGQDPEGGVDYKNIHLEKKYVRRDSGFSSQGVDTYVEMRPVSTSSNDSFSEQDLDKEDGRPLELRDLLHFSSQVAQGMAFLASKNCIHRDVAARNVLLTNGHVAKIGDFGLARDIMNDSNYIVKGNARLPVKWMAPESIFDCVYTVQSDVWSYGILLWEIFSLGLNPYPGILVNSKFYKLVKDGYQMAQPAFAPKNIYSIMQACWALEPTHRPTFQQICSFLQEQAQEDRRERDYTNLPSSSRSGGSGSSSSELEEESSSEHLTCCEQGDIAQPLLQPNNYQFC

[13] = biological target: Myotonin-protein kinase (Homo sapiens, UniProt Q09013); experiment: Inhibition of full length recombinant human DMPK expressed in baculovirus expression system by FRET assay
Myotonin-protein kinase, sequence (Q09013 whole entry, canonical isoform): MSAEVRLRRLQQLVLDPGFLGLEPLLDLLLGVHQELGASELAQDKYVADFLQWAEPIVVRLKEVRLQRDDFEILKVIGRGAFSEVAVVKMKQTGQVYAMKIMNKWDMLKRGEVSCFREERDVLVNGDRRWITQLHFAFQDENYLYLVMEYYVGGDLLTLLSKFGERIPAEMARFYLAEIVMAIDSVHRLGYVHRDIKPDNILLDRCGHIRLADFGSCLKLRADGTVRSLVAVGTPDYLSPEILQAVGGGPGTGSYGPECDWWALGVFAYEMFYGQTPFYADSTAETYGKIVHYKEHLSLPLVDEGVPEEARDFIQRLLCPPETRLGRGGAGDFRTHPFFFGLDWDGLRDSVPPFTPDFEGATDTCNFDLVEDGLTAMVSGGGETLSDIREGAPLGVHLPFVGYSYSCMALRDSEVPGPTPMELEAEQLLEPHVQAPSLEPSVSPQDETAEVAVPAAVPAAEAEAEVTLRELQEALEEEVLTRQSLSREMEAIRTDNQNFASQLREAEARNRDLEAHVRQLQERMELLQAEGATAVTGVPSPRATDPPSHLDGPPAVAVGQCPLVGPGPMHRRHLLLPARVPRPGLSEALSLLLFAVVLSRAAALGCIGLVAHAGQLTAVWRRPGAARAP

[14] = biological target: Phosphatidylinositol 4,5-bisphosphate 3-kinase catalytic subunit gamma isoform (Homo sapiens) (UniProt P48736); experiment: Inhibition of recombinant full length His-tagged human PI3KG at 1 uM by FRET assay relative to control
[15] = biological target: Casein kinase I isoform gamma-2 (Homo sapiens) (UniProt P78368); experiment: Inhibition of CK1gamma2 (unknown origin) at 1 uM by FRET assay relative to control
Casein kinase I isoform gamma-2 (Homo sapiens), sequence (P78368 whole entry, looked up, the tested form may be a part, canonical isoform): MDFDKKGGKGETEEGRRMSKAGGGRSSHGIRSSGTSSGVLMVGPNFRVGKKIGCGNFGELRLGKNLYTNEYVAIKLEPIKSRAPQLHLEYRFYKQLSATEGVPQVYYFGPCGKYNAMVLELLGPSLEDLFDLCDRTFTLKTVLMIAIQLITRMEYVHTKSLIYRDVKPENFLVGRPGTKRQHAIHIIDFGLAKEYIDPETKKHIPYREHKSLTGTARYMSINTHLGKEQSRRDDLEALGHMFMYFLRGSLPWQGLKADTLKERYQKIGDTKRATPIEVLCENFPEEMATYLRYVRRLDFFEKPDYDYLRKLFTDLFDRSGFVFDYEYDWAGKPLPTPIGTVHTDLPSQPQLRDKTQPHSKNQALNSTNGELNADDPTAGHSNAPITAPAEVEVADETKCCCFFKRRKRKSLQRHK

[16] = biological target: Tyrosine-protein kinase receptor UFO (Homo sapiens, UniProt P30530); experiment: Inhibition of recombinant His-tagged human AXL (473 to end residues) cytoplasmic domain expressed in insect cells by FRET assay
Tyrosine-protein kinase receptor UFO, sequence (P30530 whole entry, the tested form may be a part): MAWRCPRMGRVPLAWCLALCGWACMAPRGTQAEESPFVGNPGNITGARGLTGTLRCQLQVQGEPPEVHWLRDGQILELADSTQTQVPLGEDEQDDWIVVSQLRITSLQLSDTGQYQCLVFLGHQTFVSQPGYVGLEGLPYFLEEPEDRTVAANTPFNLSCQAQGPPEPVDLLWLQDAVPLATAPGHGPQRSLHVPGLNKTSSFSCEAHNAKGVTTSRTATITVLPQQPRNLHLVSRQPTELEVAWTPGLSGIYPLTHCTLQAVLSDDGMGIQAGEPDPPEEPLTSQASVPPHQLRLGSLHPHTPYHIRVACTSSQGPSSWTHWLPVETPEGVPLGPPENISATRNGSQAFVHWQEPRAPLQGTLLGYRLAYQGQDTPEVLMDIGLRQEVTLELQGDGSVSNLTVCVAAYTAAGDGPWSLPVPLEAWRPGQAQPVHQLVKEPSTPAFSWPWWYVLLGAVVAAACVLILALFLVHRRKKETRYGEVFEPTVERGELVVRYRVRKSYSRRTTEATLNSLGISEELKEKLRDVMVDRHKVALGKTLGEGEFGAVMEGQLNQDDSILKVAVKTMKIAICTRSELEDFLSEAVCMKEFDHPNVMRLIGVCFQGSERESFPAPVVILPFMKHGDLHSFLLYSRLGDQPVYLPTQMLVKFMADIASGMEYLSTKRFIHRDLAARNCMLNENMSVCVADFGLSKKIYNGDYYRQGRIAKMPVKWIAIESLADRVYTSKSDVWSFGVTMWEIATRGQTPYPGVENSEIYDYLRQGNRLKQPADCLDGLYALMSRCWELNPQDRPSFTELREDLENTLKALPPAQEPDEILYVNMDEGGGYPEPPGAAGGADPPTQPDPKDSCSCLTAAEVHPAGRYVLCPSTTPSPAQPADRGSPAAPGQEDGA

[17] = biological target: Calcium/calmodulin-dependent protein kinase type IV (Homo sapiens) (UniProt Q16566); experiment: Inhibition of recombinant full length GST-tagged human CamK4 expressed in Escherichia coli at 1 uM by FRET assay relative to control

Row | SMILES | Activity [1] | inhibition [2] | IC50 [3] | Activity [4] | inhibition [5] | inhibition [6] | inhibition [7] | IC50 [8] | IC50 [9] | inhibition [10] | inhibition in vivo at 15 mg/kg [11] | IC50 [12] | IC50 [13] | inhibition [14] | inhibition [15] | IC50 [16] | inhibition [17]
1 | CC(C)n1nc(-c2cnc(N)c(OC(F)(F)F)c2)cc1[C@H]1[C@@H]2CN(C3COC3)C[C@@H]21 | Active | Active | 129 nM | Active | -5.9% | -3.5% | Active | 673 nM | 1520 nM | -3.4% | 42% |  |  |  |  |  | 
2 | Nc1ncc(-c2cc([C@H]3[C@@H]4CN(C5COC5)C[C@@H]43)n(CC3CC3)n2)cc1C(F)(F)F |  |  |  |  |  |  |  |  |  |  |  | 1220 nM | 1380 nM | 12.4% | 7.1% | 448 nM | 12.4%
